Reference: paper PMC2871304 (Biochemistry, 2010)

Columns and labels:
neprilysin (NEP) = neprilysin (NEP) (Homo sapiens, UniProt P08473); assay: Enzymatic degradation of Aβ fibrils by neprilysin; assay type: in vitro ADME; settings: NEP 50 μg/mL, 48 h, 0.1 M phosphate buffer pH 7.4, 37°C; AFM
In short: (§1)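 Fibrils were made from Aβ(1-42): 5 mM in DMSO, sonicated 10 min at 37°C, diluted to 100 μM in 10 mM HCl, sonicated 30 min, filtered through 10,000 MWCO, then held 2 days at 37°C. After enzyme treatment, fibrils on gold-coated substrates were imaged by tapping-mode AFM in air with a 3 N/m silicon cantilever. Tip-convolution calibration gave true dimensions.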

[1] = Circular dichroism, secondary structure content; assay type: physicochemical; settings: CD at 37°C, filtered (10K MWCO) samples
In short: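 Microfibrils were measured by CD at 37°C before and after enzymatic degradation (24 or 48 h). Spectra were taken at 12 nm·sec−1 and 1 nm resolution, with 4 scans averaged. Enzyme-only solutions were subtracted. Data were expressed as molar residue ellipticity using 42 residues and 0.3 mM peptide. Secondary-structure content was estimated by a published method.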

[2] = target: insulin degrading enzyme (IDE) (Homo sapiens, UniProt P14735); assay: Enzymatic degradation of Aβ fibrils by insulin degrading enzyme; assay type: in vitro ADME; settings: IDE 50 μg/mL, 48 h, 0.1 M phosphate buffer pH 7.4, 37°C; AFM
In short: as §1

protease XIV = assay: Enzymatic degradation of Aβ fibrils by protease XIV; assay type: in vitro ADME; settings: protease XIV 100 μg/mL, 24 h, 0.1 M phosphate buffer pH 7.4, 37°C; MALDI-TOF
In short: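 Fibrils from 100 μM Aβ(1-42) were aged 2 days at 37°C, then digested with the enzyme. Products (about 1 μg/mL peptide) were mixed with saturated sinapic acid in ACN/0.1% TFA (1:2) and run by MALDI-TOF over 20–5000 Da. Enzyme alone served as control. Cleavage patterns were inferred from substrate specificity (C-terminal to aromatic and basic residues) and fragment masses.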

[3] = MFTIR, secondary structure of microfibrils in air; assay type: physicochemical; settings: amide I region deconvoluted
In short: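 Aβ(1-42) fibrils, formed by incubating 100 μM peptide in dilute HCl for 2 days at 37°C, were deposited on gold-coated substrates. Infrared microscopy was done in reflection mode at 4 cm−1 resolution with a liquid-nitrogen-cooled MCT detector.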

Chain of neprilysin (NEP) (P08473 whole entry, species assumed): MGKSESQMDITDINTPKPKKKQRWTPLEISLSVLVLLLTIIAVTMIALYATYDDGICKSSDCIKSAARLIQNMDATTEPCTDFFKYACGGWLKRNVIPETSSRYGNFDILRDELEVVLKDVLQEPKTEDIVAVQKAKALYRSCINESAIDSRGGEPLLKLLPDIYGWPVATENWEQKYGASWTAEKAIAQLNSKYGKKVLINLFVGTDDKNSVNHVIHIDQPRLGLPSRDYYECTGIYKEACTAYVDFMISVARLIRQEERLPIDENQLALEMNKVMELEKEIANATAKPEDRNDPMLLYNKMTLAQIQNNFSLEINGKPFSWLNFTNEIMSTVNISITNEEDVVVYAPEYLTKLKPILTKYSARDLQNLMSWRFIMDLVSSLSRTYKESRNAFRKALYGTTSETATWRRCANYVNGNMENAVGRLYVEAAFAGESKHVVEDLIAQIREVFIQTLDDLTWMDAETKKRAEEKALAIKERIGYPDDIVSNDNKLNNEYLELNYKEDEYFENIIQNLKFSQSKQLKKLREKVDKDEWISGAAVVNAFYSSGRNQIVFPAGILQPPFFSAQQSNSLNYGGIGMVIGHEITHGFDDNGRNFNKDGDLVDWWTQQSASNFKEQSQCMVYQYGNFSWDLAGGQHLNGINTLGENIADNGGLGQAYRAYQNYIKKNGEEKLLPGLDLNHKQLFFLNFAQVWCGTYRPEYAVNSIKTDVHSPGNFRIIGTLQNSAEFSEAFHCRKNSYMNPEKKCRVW

## Aβ microfibrils: Fibrils of purchased Aβ(1-42) peptide, incubated in DMSO/10 mM HCl at 37°C for 2 days
Neprilysin (NEP)
  degradation on exposure to NEP: almost no significant degradation
[1]
  beta-strand structures, filtered samples: 18±3%
[2]
  degradation on exposure to IDE: almost no significant degradation
Protease XIV
  full-length Aβ(1-42) after degradation by protease XIV: no full-length Aβ(1-42) peptides
[3]
  alpha-helix and random coil content: 12±2%
  beta-sheet content: 71±8%
  turns content: 17±5%
